Assay: Inhibition of T3SS-dependent SipA secretion in Salmonella Typhimurium
Parameters: species or system Salmonella enterica subsp. enterica serovar Typhimurium
Procedure, shortened: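 Salmonella typhimurium type III secretion read out as secretion of the substrate SipA into culture supernatants. Supernatant proteins TCA-precipitated, resolved by SDS-PAGE and Western blotted with anti-SipA antibody; IC50 derived from the reduction in secreted SipA.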

IC50 [µM]	SMILES
22	COc1cc(/C=C2\S/C(=N\c3ccccc3)N(CC(=O)Nc3ccccc3NC(=O)CN3C(=O)/C(=C/c4cc(OC)c(O)c(OC)c4)S/C3=N\c3ccccc3)C2=O)cc(OC)c1O
55	COc1cc(/C=C2\S/C(=N\c3ccccc3)N(CCNC(=O)C3CCCN3C(=O)CN3C(=O)/C(=C/c4cc(OC)c(O)c(OC)c4)S/C3=N\c3ccccc3)C2=O)cc(OC)c1O (configuration not stated)
17	COc1cc(/C=C2\S/C(=N\c3ccccc3)N(CCCCCCNC(=O)CCCN3C(=O)/C(=C/c4cc(OC)c(O)c(OC)c4)S/C3=N\c3ccccc3)C2=O)cc(OC)c1O
83	COc1cc(/C=C2\S/C(=N\c3ccccc3)N(c3ccccc3)C2=O)cc(OC)c1O
5	COc1cc(/C=C2\S/C(=N\c3ccccc3)N(CCCCCCNC(=O)CN3C(=O)/C(=C/c4cc(OC)c(O)c(OC)c4)S/C3=N\c3ccccc3)C2=O)cc(OC)c1O
48	COc1cc(/C=C2\S/C(=N\c3ccccc3)N(CCCNC(=O)CN3C(=O)/C(=C/c4cc(OC)c(O)c(OC)c4)S/C3=N\c3ccccc3)C2=O)cc(OC)c1O
44	COc1cc(/C=C2\S/C(=N\c3ccccc3)N(CCN3CCN(CCN4C(=O)/C(=C/c5cc(OC)c(O)c(OC)c5)S/C4=N\c4ccccc4)CC3)C2=O)cc(OC)c1O
65	COc1cc(/C=C2\S/C(=N\c3ccccc3)N(CCCCCCNCCN3C(=O)/C(=C/c4cc(OC)c(O)c(OC)c4)S/C3=N\c3ccccc3)C2=O)cc(OC)c1O
47	COc1cc(/C=C2\S/C(=N\c3ccccc3)N(CCCCNC(=N)NCCN3C(=O)/C(=C/c4cc(OC)c(O)c(OC)c4)S/C3=N\c3ccccc3)C2=O)cc(OC)c1O
48	COc1cc(/C=C2\S/C(=N\c3ccccc3)N(CCCNC(=O)[C@H](CCCNC(=N)N)NC(=O)CN3C(=O)/C(=C/c4cc(OC)c(O)c(OC)c4)S/C3=N\c3ccccc3)C2=O)cc(OC)c1O
80	COc1cc(/C=C2\S/C(=N\c3ccccc3)N(CC(=O)Nc3cccc(NC(=O)CN4C(=O)/C(=C/c5cc(OC)c(O)c(OC)c5)S/C4=N\c4ccccc4)c3)C2=O)cc(OC)c1O
49	COc1cc(/C=C2\S/C(=N\c3ccccc3)N(CCCNC(=O)[C@H](Cc3ccc(-c4ccccc4)cc3)NC(=O)[C@H](CCCN)N3C(=O)/C(=C/c4cc(OC)c(O)c(OC)c4)S/C3=N\c3ccccc3)C2=O)cc(OC)c1O
